The term IC50 denotes the concentration at which inhibition is half-maximal. A low value points to greater potency. For orientation: Ki means a measure of affinity in units of concentration, obtained from inhibition or displacement.

In assay [1] the target is T1, Disintegrin and metalloproteinase domain-containing protein 9 (Homo sapiens, UniProt Q13443).
T1 sequence (Q13443 whole entry): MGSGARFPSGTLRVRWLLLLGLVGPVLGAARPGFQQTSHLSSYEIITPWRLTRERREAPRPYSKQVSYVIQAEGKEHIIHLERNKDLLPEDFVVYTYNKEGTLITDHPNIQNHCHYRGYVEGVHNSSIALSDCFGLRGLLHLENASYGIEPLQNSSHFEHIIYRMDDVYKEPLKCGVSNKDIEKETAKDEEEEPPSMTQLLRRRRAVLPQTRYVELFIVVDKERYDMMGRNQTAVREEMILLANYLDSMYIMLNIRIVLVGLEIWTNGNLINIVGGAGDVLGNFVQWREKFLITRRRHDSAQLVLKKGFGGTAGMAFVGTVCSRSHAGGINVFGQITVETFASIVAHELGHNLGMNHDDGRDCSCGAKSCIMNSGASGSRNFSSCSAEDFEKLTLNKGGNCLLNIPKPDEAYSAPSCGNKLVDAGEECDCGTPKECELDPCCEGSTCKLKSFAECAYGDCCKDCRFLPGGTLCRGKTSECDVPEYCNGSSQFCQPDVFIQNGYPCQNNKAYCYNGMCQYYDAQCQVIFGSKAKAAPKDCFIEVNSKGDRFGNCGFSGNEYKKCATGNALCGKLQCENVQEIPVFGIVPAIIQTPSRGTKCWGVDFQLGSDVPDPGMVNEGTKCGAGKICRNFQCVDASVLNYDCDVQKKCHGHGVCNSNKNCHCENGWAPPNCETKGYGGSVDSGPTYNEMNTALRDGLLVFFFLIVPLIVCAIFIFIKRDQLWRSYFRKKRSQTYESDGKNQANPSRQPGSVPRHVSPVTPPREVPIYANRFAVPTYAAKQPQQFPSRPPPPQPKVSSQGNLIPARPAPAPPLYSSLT
Put plainly: Inhibition of the heparin binding epidermal growth factor (HB-EGF) release from fibrosarcoma HT1080 transfectants expressing […] (AP) tagged HB-EGF stimulated by 12-O-tetradecanoylphorbol 13-acetate(TPA). The method, boiled down: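 HT-1080 transfectants in MEM/10% FCS seeded at 2 × 10⁵ cells/well, grown 24 h, PBS-washed, preincubated 30 min with compound in MEM containing 1% DMSO. Stimulated with TPA (60 nM) for 60 min. Supernatant heated 10 min at 65 °C to kill endogenous phosphatases, then incubated 2 h with p-nitrophenyl phosphate (1 mg/mL) in 1 M diethanolamine, pH 9.8; A405. IC50 from a concentration series.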

Assay [2] concerns the target Matrix metalloproteinase-9 (Homo sapiens, UniProt P14780). The assay can be described thus: Inhibitory activity against matrix metalloprotease-9 (MMP-9)(gelatinase-B).
The target in assay [3] is Stromelysin-1 (Homo sapiens, UniProt P08254). The assay can be described thus: Inhibitory activity against matrix metalloprotease-3 (MMP-3)(stromelysin-1). The method, boiled down: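 Recombinant human MMP-3 activated with 1 mM p-aminophenylmercuric acetate, 1 h, 37 °C. Compound in 50 mM Tris, 150 mM NaCl, 10 mM CaCl2, 0.05% Brij-35, pH 7.5, preincubated with enzyme 10 min at 37 °C. Fluorescence-quenched peptide substrate added, 2 h at 37 °C; Ex/Em 320/405 nm. Ki from percent inhibition and substrate Km.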
Sequence of Stromelysin-1 (P08254 whole entry): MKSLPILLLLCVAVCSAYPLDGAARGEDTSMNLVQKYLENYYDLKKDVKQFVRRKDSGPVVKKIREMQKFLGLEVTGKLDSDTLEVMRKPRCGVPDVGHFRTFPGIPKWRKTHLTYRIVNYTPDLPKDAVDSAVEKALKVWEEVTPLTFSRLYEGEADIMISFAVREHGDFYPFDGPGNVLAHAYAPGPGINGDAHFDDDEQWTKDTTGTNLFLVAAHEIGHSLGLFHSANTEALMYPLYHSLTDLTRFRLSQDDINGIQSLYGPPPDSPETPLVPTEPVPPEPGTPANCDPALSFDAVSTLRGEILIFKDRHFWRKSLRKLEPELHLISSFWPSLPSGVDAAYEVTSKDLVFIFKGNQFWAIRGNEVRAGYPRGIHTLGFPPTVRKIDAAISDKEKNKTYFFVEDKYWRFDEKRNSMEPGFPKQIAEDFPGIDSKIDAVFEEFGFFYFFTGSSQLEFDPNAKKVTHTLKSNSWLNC

Assay [4] concerns the target T2, Interstitial collagenase (Homo sapiens, UniProt P03956).
T2 sequence (P03956 whole entry): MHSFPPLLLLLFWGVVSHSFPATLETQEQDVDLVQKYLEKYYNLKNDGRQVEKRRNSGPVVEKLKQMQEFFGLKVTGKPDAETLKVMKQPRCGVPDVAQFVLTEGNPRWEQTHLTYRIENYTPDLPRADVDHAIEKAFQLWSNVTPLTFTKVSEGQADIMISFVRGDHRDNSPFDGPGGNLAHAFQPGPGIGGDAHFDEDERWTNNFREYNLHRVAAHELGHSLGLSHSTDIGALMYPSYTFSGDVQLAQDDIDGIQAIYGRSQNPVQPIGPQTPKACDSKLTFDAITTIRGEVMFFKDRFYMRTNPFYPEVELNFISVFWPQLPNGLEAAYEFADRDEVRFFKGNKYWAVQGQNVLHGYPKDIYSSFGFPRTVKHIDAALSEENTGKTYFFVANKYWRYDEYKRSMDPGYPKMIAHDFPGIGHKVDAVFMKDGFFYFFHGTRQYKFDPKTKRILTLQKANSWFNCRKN
Put plainly: Inhibitory activity against matrix metalloprotease-1 (MMP-1)(recombinant human collagenase-1).

Assay [5] deals with Disintegrin and metalloproteinase domain-containing protein 17 (Homo sapiens, UniProt P78536). Put plainly: Inhibitory activity against tumor necrosis factor alpha converting enzyme (TACE) from human acute monocytic leukemia cell line.
Sequence of Disintegrin and metalloproteinase domain-containing protein 17 (P78536 whole entry, the tested form may be a part): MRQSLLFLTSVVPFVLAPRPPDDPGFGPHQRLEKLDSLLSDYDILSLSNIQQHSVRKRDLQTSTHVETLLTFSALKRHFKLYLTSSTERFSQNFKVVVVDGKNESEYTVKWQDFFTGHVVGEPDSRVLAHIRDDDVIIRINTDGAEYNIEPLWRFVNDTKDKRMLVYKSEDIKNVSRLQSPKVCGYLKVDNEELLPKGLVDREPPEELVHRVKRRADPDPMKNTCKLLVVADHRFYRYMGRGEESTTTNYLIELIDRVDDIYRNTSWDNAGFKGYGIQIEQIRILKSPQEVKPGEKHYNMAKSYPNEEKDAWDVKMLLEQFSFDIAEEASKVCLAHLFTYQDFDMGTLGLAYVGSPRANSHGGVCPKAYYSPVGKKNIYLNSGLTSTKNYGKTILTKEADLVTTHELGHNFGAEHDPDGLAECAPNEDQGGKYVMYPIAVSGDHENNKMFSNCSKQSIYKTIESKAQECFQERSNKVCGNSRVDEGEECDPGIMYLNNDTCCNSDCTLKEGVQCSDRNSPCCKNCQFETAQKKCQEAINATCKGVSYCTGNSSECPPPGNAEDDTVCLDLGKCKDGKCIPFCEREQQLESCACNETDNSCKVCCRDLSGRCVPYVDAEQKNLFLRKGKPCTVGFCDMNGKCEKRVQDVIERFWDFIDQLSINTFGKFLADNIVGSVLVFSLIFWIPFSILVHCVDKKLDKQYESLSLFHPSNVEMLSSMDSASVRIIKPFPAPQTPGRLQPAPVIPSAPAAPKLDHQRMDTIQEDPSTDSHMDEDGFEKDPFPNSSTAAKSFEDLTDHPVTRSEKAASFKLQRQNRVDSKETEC

Sequence of Matrix metalloproteinase-9 (P14780 whole entry): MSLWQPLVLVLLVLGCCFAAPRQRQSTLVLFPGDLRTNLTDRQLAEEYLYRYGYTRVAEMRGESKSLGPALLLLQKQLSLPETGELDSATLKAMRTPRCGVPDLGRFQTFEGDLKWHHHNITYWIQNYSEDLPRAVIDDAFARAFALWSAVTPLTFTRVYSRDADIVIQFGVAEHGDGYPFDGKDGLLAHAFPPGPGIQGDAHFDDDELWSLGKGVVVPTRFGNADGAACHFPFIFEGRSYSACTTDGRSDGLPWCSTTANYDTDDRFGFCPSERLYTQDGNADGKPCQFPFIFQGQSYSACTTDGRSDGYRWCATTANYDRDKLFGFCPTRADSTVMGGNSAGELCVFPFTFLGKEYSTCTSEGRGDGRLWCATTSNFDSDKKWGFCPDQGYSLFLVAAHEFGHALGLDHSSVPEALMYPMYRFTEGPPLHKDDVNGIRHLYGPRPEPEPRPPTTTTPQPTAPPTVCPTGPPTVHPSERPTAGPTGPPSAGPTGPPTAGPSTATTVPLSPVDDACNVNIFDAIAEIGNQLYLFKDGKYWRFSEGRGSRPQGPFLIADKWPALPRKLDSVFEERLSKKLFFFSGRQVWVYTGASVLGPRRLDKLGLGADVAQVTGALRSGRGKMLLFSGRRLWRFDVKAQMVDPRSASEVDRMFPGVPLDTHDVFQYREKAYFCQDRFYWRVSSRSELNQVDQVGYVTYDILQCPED

Molecule `COc1ccc(P(=O)(OC)N2Cc3ccccc3CC2C(=O)NO)cc1` (configuration not stated) registered an IC50 in assay [1] of 70 nM. The Ki was 2.03 nM in assay [2], 2.95 nM in assay [3], 3.64 nM in assay [4] and 8.92 nM in assay [5].

On to `CCCCCCOP(=O)(c1ccc(OC)cc1)N1Cc2ccccc2CC1C(=O)NO` (configuration not stated), for which, in assay [1], the IC50 turned out to be 1600 nM. Further, the Ki stood at 6.57 nM in assay [2], 5.19 nM in assay [3], 10.9 nM in assay [4] and 32.7 nM in assay [5].

In turn, `CCN(CC)CCOP(=O)(c1ccc(OC)cc1)N1Cc2ccccc2CC1C(=O)NO` (configuration not stated) registered an IC50 in assay [1] of 1140 nM. Also, the Ki in assay [2] is 16.7 nM; in assay [3], 82.4 nM; in assay [4], 10.7 nM; in assay [5], 33.2 nM.

For the molecule `CCOP(=O)(c1ccc(OC)cc1)N1CCCC1C(=O)NO` (configuration not stated), the IC50 in assay [1] was greater than 10000 nM. Besides, the Ki in assay [2] is 316 nM; in assay [3] it was 527 nM; in assay [4] it was greater than 850 nM; in assay [5], greater than 780 nM.

`CCOP(=O)(c1cccc(F)c1)N1Cc2ccccc2CC1C(=O)NO` (configuration not stated) had an IC50 in assay [1] of 830 nM. Further, the Ki worked out at 80.1 nM in assay [2], 51.4 nM in assay [3], 27.1 nM in assay [4] and 22.8 nM in assay [5].

As for `CCOP(=O)(c1ccccc1)N1Cc2ccccc2CC1C(=O)NO` (configuration not stated), in assay [1], the IC50 worked out at 370 nM. In addition, the Ki in assay [2] turned out to be 42.7 nM; in assay [3], 34.9 nM; in assay [4] it was 11.4 nM; in assay [5], 11.2 nM.

As to `CCOP(=O)(/C=C/c1ccccc1)N1Cc2ccccc2CC1C(=O)NO` (configuration not stated), the IC50 in assay [1] came to 910 nM. Besides, the Ki in assay [2] was found to be 88.8 nM; in assay [3] it was 29.7 nM; in assay [4], 160 nM; in assay [5] it was 37.4 nM.

In turn, `CCOP(=O)(c1ccc(F)cc1)N1Cc2ccccc2CC1C(=O)NO` (configuration not stated) had an IC50 in assay [1] of 300 nM. Also, the Ki in assay [2] stood at 51.9 nM; in assay [3], 64.4 nM; in assay [4], 0.97 nM.

The molecule `CCOP(=O)(c1ccc(C)cc1)N1Cc2ccccc2CC1C(=O)NO` (configuration not stated) showed an IC50 in assay [1] of 1890 nM. Moreover, the Ki in assay [2] came out at 41.8 nM; in assay [3], 72.9 nM; in assay [4] it was 4.9 nM; in assay [5], 500 nM.

`COc1ccc(P(=O)(OCCc2ccccn2)N2Cc3ccccc3CC2C(=O)NO)cc1` (configuration not stated) gave an IC50 in assay [1] of 180 nM. Moreover, the Ki was 3.42 nM in assay [2], 6.41 nM in assay [3], 3.14 nM in assay [4] and 120 nM in assay [5].

Regarding `CCOP(=O)(c1ccc(OC)cc1)N1CCN(C(=O)OCc2ccccc2)CC1C(=O)NO` (configuration not stated), the IC50 in assay [1] was found to be 430 nM. In addition, the Ki is 5.2 nM in assay [2], 14.9 nM in assay [3], 20.1 nM in assay [4] and 7.99 nM in assay [5].

Turning to `CCOP(=O)(c1ccc(OC)cc1)N1Cc2ccsc2CC1C(=O)NO` (configuration not stated), the IC50 in assay [1] was 520 nM. The Ki in assay [2] worked out at 3.8 nM; in assay [3], 5.2 nM; in assay [4] it was 4.1 nM; in assay [5] it was 6.45 nM.

`CCOP(=O)(c1ccccc1F)N1Cc2ccccc2CC1C(=O)NO` (configuration not stated) came in with an IC50 in assay [1] of 1060 nM. For the same molecule, the Ki worked out at 32.1 nM in assay [2], 47.8 nM in assay [3], 24 nM in assay [4] and 73.6 nM in assay [5].

In the case of `CCOP(=O)(c1ccc(Oc2ccncc2)cc1)N1Cc2ccccc2CC1C(=O)NO` (configuration not stated), the IC50 in assay [1] was 660 nM. Further, the Ki in assay [2] came to 0.6 nM; in assay [3], 4.85 nM; in assay [4] it was 39.8 nM; in assay [5] it was 13.8 nM.

Molecule `COc1ccc(P(=O)(OC(C)C)N2Cc3ccccc3CC2C(=O)NO)cc1` (configuration not stated) registered an IC50 in assay [1] of 2240 nM. In addition, the Ki in assay [2] stood at 23.2 nM; in assay [3] it was 24.4 nM; in assay [4], 17.8 nM.

Regarding `COc1ccc(P(=O)(OCCc2ccc(-c3ccccc3)cc2)N2Cc3ccccc3CC2C(=O)NO)cc1` (configuration not stated), in assay [1], the IC50 was determined as 3560 nM. Besides, the Ki in assay [2] was determined as 6.47 nM; in assay [3], 12.8 nM; in assay [4] it was 7.33 nM; in assay [5] it was 90.2 nM.

As to `COc1ccc(P(=O)(OCC2CCCCC2)N2Cc3ccccc3CC2C(=O)NO)cc1` (configuration not stated), in assay [1], the IC50 turned out to be 1340 nM. For the same molecule, the Ki was 4.56 nM in assay [2], 2.43 nM in assay [3], 6.67 nM in assay [4] and 15.5 nM in assay [5].

As for `CCO[P@](=O)(c1ccc(OC)cc1)N1Cc2ccccc2C[C@H]1C(=O)NO`, the IC50 in assay [1] was greater than 10000 nM. Also, the Ki in assay [2] was greater than 800 nM; in assay [3], greater than 650 nM; in assay [4], greater than 850 nM; in assay [5], greater than 780 nM.

As for `COc1ccc(P(=O)(OCCc2ccccc2)N2Cc3ccccc3CC2C(=O)NO)cc1` (configuration not stated), in assay [1], the IC50 was 3110 nM. The Ki in assay [2] amounted to 5.22 nM; in assay [3] it was 8.15 nM; in assay [4], 4.43 nM; in assay [5], 42.2 nM.

`CCOP(=O)(CCc1ccccc1)N1Cc2ccccc2CC1C(=O)NO` (configuration not stated) showed an IC50 in assay [1] of 700 nM. Moreover, the Ki in assay [2] was found to be 38.3 nM; in assay [3] it was 11.6 nM; in assay [4] it was 20.8 nM; in assay [5] it was 14.2 nM.

The molecule `CCOP(=O)(c1ccc(Oc2ccccc2)cc1)N1Cc2ccccc2CC1C(=O)NO` (configuration not stated) yielded an IC50 in assay [1] of 260 nM. For the same molecule, the Ki in assay [2] came to 0.08 nM; in assay [3] it was 0.53 nM; in assay [4], 1.81 nM; in assay [5], 7.89 nM.

In the case of `CCO[P@@](=O)(c1ccc(OC)cc1)N1Cc2ccccc2CC1C(=O)NO` (some centres not stated), in assay [1], the IC50 worked out at 230 nM. Further, the Ki was 5.05 nM in assay [2], 5.2 nM in assay [3], 4.58 nM in assay [4] and 7.15 nM in assay [5].

With `CCCCOP(=O)(c1ccc(OC)cc1)N1Cc2ccccc2CC1C(=O)NO` (configuration not stated), in assay [1], the IC50 came out at 810 nM. In addition, the Ki was determined as 9.12 nM in assay [2], 24 nM in assay [3] and 5.39 nM in assay [4].

Molecule `CCO[P@@](=O)(c1ccc(OC)cc1)N1Cc2ccccc2C[C@H]1C(=O)NO` yielded an IC50 in assay [1] greater than 10000 nM. The Ki in assay [2] was 349 nM; in assay [3], greater than 650 nM; in assay [4] it was 759 nM; in assay [5], greater than 780 nM.

`CCOP(=O)(c1ccc(Oc2ccc(N)cc2)cc1)N1Cc2ccccc2CC1C(=O)NO` (configuration not stated): the IC50 in assay [1] was 1670 nM. For the same molecule, the Ki in assay [2] turned out to be 0.1 nM; in assay [3], 0.5 nM; in assay [4], 6.5 nM; in assay [5], 21.7 nM.

In the case of `CCO[P@](=O)(c1ccc(OC)cc1)N1Cc2ccccc2CC1C(=O)NO` (some centres not stated), in assay [1], the IC50 is greater than 10000 nM. The Ki in assay [2] was greater than 800 nM; in assay [3] it was greater than 650 nM; in assay [4], greater than 850 nM; in assay [5], greater than 780 nM.

With `CCOP(=O)(c1ccc(N)cc1)N1Cc2ccccc2CC1C(=O)NO` (configuration not stated), the IC50 in assay [1] stood at 660 nM. In addition, the Ki in assay [2] stood at 95.6 nM; in assay [3] it was 162 nM; in assay [4], 58.8 nM; in assay [5] it was 75.8 nM.

As for `CCOP(=O)(c1ccc(-c2ccccc2)cc1)N1Cc2ccccc2CC1C(=O)NO` (configuration not stated), the IC50 in assay [1] was found to be 1960 nM. Also, the Ki in assay [2] was found to be 0.31 nM; in assay [3] it was 4.36 nM; in assay [4], 9.65 nM; in assay [5], 50 nM.

Values taken from ChEMBL document CHEMBL1135723, “New type of metalloproteinase inhibitor: design and synthesis of new phosphonamide-based hydroxamic acids” (J Med Chem, 2002).
